Reference: article PMC3212727 (The Journal of Experimental Medicine, 2006)

How the values were obtained:
[1] = test system: TAP1-GFP in MelJuSo cells; assay: TAP mobility assay; format: cell-based, human; settings: FRAP; for initial increase in intracellular peptides: measured 1 h after irradiation, Fig. 2A and unpublished data
How it was run: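 FRAP was run at 37°C on MelJuSo cells stably expressing TAP1-GFP, imaged 1 h after 4 Gy γ-irradiation. Some cells were pretreated with 10 μM lactacystin for 30 min, ATP-depleted with 0.05% NaAz plus […] 2-deoxyglucose for 30 min, or given cycloheximide. An ER spot was bleached at full laser power and recovery followed with an attenuated beam. Diffusion coefficient came from bleach-corrected recovery half-times: ≥3 experiments, mean ± SD.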

[2] = test system: MC38 cells; assay: H2-Kb expression of MC38 cells by flow cytometry; format: cell-based, mouse; settings: MC38, 20 Gy, 24 h, 20 nM rapamycin; FITC mAb H-2Kb
How it was run: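 MC38 murine colon adenocarcinoma cells (H-2b) were γ-irradiated with 20 Gy (137Cs, 0.75 Gy/min) and cultured 24 h with or without 20 nM rapamycin. They were then stained with FITC-labelled anti-H-2Kb mAb and analysed by flow cytometry against an isotype control antibody. Percentage of positive cells and mean fluorescence intensity were reported.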

[3] = test system: mTOR pathway; assay: Surface MHC class I expression of MelJuSo cells; format: cell-based, human; settings: 25 Gy, 20 nM rapamycin, W6/32 flow cytometry, n = 4
How it was run: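 Human melanoma MelJuSo cells received 0–25 Gy γ-irradiation (137Cs, 0.75 Gy/min). They were cultured for the stated times with or without 20 nM rapamycin, stained for surface MHC class I with W6/32 and analysed by flow cytometry, with a background control lacking primary antibody. Mean fluorescence intensity was expressed relative to nonirradiated control cells.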

[4] = test system: mTOR pathway; assay: GFP expression of irradiated MelJuSo cells by flow cytometry; format: cell-based, human; settings: 20 nM rapamycin
How it was run: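 MelJuSo cells stably transfected with EGFP in pcDNA3 (CMV promoter) received 0 or 25 Gy γ-irradiation (137Cs, 0.75 Gy/min), with or without 20 nM rapamycin. GFP fluorescence was read by flow cytometry at 0, 4 or 24 h after irradiation. n = 6, mean ± SD.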

[5] = test system: mTOR pathway; assay: Biosynthetic labeling and immunoprecipitation of MHC molecules; format: cell-based, human; settings: HLA-A2-GFP MelJuSo, 0, 10 or 20 Gy, 6 h, 10 nM rapamycin, 35S-methionine/cystein 1 h
[6] = test system: MC38 cells; assay: 111In release cytotoxicity assay with gp70-specific CTL; format: cell-based, mouse; settings: 20 nM rapamycin 24 h, then 18 h with CTL

SMILES | initial increase in intracellular peptides [1] | TAP activity in irradiated cells ([1]; pretreatment before irradiation, 4 Gy, measured 1 h later, n = 9) | radiation-induced up-regulation of MHC class I expression [2] | MHC class I expression 4 h after irradiation ([3]; 4 h) | radiation-induced increase in MHC class I expression 24 h after irradiation ([3]; 24 h) | GFP expression in response to ionizing radiation ([4]; MelJuSo-EGFP (CMV promoter), 25 Gy, 24 h, n = 6) | GFP expression in nonirradiated cells ([4]; MelJuSo-EGFP, no radiation) | translation of GFP-tagged and endogenous MHC class I molecules, H chains and MHC class II molecules [5] | lysis of irradiated MC38 cells by gp70-specific CTL ([6]; 20 Gy, E:T 100:1 to 3.125:1) | CTL recognition of nonirradiated cells ([6]; MC38, no radiation)
C[C@@H]1C[C@@H]([C@H](O)CC2CC(=O)NC(=O)C2)C(=O)[C@@H](C)C1 [cycloheximide] | not inhibited | no effect on TAP activity | – | – | – | – | – | – | – | –
CO[C@H]1C[C@@H]2CC[C@@H](C)[C@@](O)(O2)C(=O)C(=O)N2CCCC[C@H]2C(=O)O[C@H]([C@H](C)C[C@@H]2CC[C@@H](O)[C@H](OC)C2)CC(=O)[C@H](C)/C=C(\C)[C@@H](O)[C@@H](OC)C(=O)[C@H](C)C[C@H](C)/C=C/C=C/C=C/1C [rapamycin] | not inhibited | – | can be inhibited | No effect | markedly reduced | no increase in GFP expression | decreased GFP expression | inhibited | enhanced lysis in a rapamycin-dependent fashion | no effect
